The values that follow come from ChEMBL document CHEMBL1938254, “Semisynthetic neoboutomellerone derivatives as ubiquitin-proteasome pathway inhibitors” (Bioorg Med Chem, 2012).

Holding throughout (type): cell-based
Assay [1] deals with DLD-1. The assay can be described thus: Inhibition of 20S proteasome in human DLD1 cells transfected with 4Ub-Luc gene assessed as bioluminescence induction factor at 5 uM after 8 hrs by luciferase reporter gene assay relative to epoxomicin. In short, it runs like this: (§1)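 Stably transfected DLD-1 cells expressing 4Ub-Luc reporter, cultured in MEM with 5% heat-inactivated serum. Seeded at 10⁴ cells/well and treated with compound or solvent for 8 h. Luciferase activity in lysates read by luminometer. Induction factor = signal of treated over untreated cells, normalised to epoxomicin at 10^-7 M run in parallel (set to 100). IF ≥10 counted active.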
Background: In a reporter assay the amount or activity of a reporter protein is the signal.

Assay [2] has as its system DLD-1. The assay can be described thus: Inhibition of 20S proteasome in human DLD1 cells transfected with 4Ub-Luc gene assessed as bioluminescence induction factor at 1 uM after 8 hrs by luciferase reporter gene assay relative to epoxomicin. In short, it runs like this: as §1
Assay [3] has as its system DLD-1. Put plainly: Inhibition of 20S proteasome activity in human DLD1 cells transfected with 4Ub-Luc gene assessed as bioluminescence induction factor at 10 uM after 8 hrs by luciferase reporter gene assay relative to epoxomicin. An outline of the steps: as §1
The nature of assay [4]: Inhibition of chymotrypsin-like activity of 20S proteasome in human DLD1 cells transfected with 4Ub-Luc gene using Succinyl-Leu-Leu-Val-Tyr-AMC as substrate after 6 hrs by spectrofluorometric analysis. The settings on record: dld-1. An outline of the steps: (§2)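 DLD-1 4Ub-Luc cells seeded at 10⁴ cells/well, exposed to compound or solvent for 6 h, then 30 min in reaction buffer (30 mM Tris–HCl pH 7.5, 1 mM ATP). Chymotrypsin-like and PGPH activities read with specific fluorogenic substrates.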

The nature of assay [5]: Inhibition of peptide-glutamyl-peptide-hydrolyzing activity of 20S proteasome in human DLD1 cells transfected with 4Ub-Luc gene using Z-Leu-Leu-Glu-AMC as substrate after 6 hrs by spectrofluorometric analysis. The settings on record: dld-1. In short, it runs like this: as §2

One may read the IC50 as the concentration at which inhibition is half-maximal. Read a low IC50 as greater potency in that assay.

Take `C=C(C(=O)[C@H](OC(C)=O)[C@@H](C)[C@H]1[C@@H](OC(C)=O)C[C@@]2(C)[C@@H]3CC[C@H]4[C@H](C)C(=O)C=C[C@@]45C[C@@]35CC[C@]12C)[C@@H](C)CN1C(=O)CN(CCCN(CCCCN(CCCNC(=O)OC(C)(C)C)C(=O)OC(C)(C)C)C(=O)OC(C)(C)C)C1=O`: the fold change (FC) is 30 in assay [1], 1 in assay [2] and 37 in assay [3].
With `C=C(C(=O)[C@H](OC(C)=O)[C@@H](C)[C@H]1[C@@H](OC(C)=O)C[C@@]2(C)[C@@H]3C[C@@H](O)[C@H]4[C@H](C)C(=O)C=C[C@@]45C[C@@]35CC[C@]12C)[C@@H](C)CO`, the half-inhibitory concentration (IC50) in assay [4] and in assay [5] was greater than 1000 µM in each case. For the same molecule, the values for the fold change (FC) in assay [1] and in assay [2] were 31 and 5.1, respectively.
Turning to `CC(=O)O[C@H]1C[C@@]2(C)[C@@H]3CC[C@H]4[C@H](C)C(=O)C=C[C@@]45C[C@@]35CC[C@]2(C)[C@H]1[C@H](C)C=O`, the fold change (FC) worked out at 1.3 in assay [1] and 3 in assay [3].
As for `C=C(C(=O)[C@H](OC(C)=O)[C@@H](C)[C@H]1[C@@H](OC(C)=O)C[C@@]2(C)[C@@H]3CC[C@H]4[C@H](C)C(=O)C=C[C@@]45C[C@@]35CC[C@]12C)[C@@H](C)COC(=O)CCl`, the IC50 in assay [4] and in assay [5] was greater than 1000 µM each time. Besides, the values for the fold change (FC) in assay [1], in assay [2] and in assay [3] were 52, 12 and 19, respectively.
`CC(=O)O[C@H]1C[C@@]2(C)[C@@H]3CC[C@H]4[C@H](C)C(=O)C=C[C@@]45C[C@@]35CC[C@]2(C)[C@H]1[C@H](C)[C@@H](OC(C)=O)C(=O)C=C(C)C`: the concentration for half-maximal inhibition (IC50) in assay [4] and in assay [5] was greater than 1000 µM each time. Further, the fold change (FC) in assay [1] came out at 34; in assay [2], 1.1; in assay [3], 44.
With `C=C(C(=O)[C@H](O)[C@@H](C)[C@H]1[C@@H](OC(C)=O)C[C@@]2(C)[C@@H]3CC[C@H]4[C@H](C)C(=O)C=C[C@@]45C[C@@]35CC[C@]12C)[C@@H](C)COS(=O)(=O)O`, the values for the fold change (FC) in assay [1], in assay [2] and in assay [3] were 0.8, 0.9 and 0.9, respectively.
Take `C=C(C(=O)[C@H](OC(C)=O)[C@@H](C)[C@H]1[C@@H](OC(C)=O)C[C@@]2(C)[C@@H]3CC[C@H]4[C@H](C)C(=O)C=C[C@@]45C[C@@]35CC[C@]12C)[C@@H](C)COC(=O)CP(=O)(O)O`: the fold change (FC) in assay [1] is 1.1; in assay [2], 1.1; in assay [3] it was 1.4.
In the case of `C=C(C(=O)[C@H](OC(C)=O)[C@@H](C)[C@H]1[C@@H](OC(C)=O)C[C@@]2(C)[C@@H]3CC[C@H]4[C@H](C)C(=O)C=C[C@@]45C[C@@]35CC[C@]12C)[C@@H](C)C(=O)O`, the values for the fold change (FC) in assay [1], in assay [2] and in assay [3] were 1.4, 1 and 16, respectively.
Turning to `C=C(C(=O)[C@H](O)[C@@H](C)[C@H]1[C@@H](OC(C)=O)C[C@@]2(C)[C@@H]3CC[C@H]4[C@H](C)C(=O)C=C[C@@]45C[C@@]35CC[C@]12C)[C@@H](C)COC(=O)CN(C)C` [listing 1 of 2 here], the IC50 amounted to 19 µM in assay [4] and 23 µM in assay [5].
For `C=C(C(=O)[C@H](O)[C@@H](C)[C@H]1[C@@H](OC(C)=O)C[C@@]2(C)[C@@H]3CC[C@H]4[C@H](C)C(=O)CC[C@@]45C[C@@]35CC[C@]12C)[C@@H](C)CO`, the results for the fold change (FC) in assay [1], in assay [2] and in assay [3] were 10, 1.2 and 77, respectively.
On to `CONCC(C(=O)[C@H](OC(C)=O)[C@@H](C)[C@H]1[C@@H](OC(C)=O)C[C@@]2(C)[C@@H]3CC[C@H]4[C@H](C)C(=O)C=C[C@@]45C[C@@]35CC[C@]12C)[C@@H](C)CO` (stereo not given in full), for which the fold change (FC) was found to be 1.2 in assay [1], 1.1 in assay [2] and 4.9 in assay [3].
The corresponding values for `C=C(C(=O)[C@H](OC(C)=O)[C@@H](C)[C@H]1[C@@H](OC(C)=O)C[C@@]2(C)[C@@H]3CC[C@H]4[C@H](C)C(=O)C=C[C@@]45C[C@@]35CC[C@]12C)[C@@H](C)CO[C@@]1(C)O[C@@H]2O[C@@H](COC(C)=O)[C@H](OC(C)=O)[C@@H](OC(C)=O)[C@@H]2O1` are 59, 2 and 48.
In the same order, the values of `CC(=O)O[C@H]1C[C@@]2(C)[C@@H]3CC[C@H]4[C@H](C)/C(=N/OCc5ccccc5)C=C[C@@]45C[C@@]35CC[C@]2(C)[C@H]1[C@H](C)[C@@H](OC(C)=O)C(=O)C(CNOCc1ccccc1)[C@@H](C)CO` (stereo not given in full) are 0.9, 0.9 and 0.9.
Regarding `C=C(C(=O)[C@H](OC(C)=O)[C@@H](C)[C@H]1[C@@H](OC(C)=O)C[C@@]2(C)[C@@H]3CC[C@H]4[C@H](C)C(=O)C=C[C@@]45C[C@@]35CC[C@]12C)[C@H](C)CO`, the fold change (FC) in assay [1] turned out to be 51; in assay [2], 1.1; in assay [3], 88.
Turning to `CO/N=C1/C=C[C@]23C[C@]24CC[C@]2(C)[C@@H]([C@H](C)[C@@H](OC(C)=O)C(=O)C(CNOC)[C@@H](C)CO)[C@@H](OC(C)=O)C[C@@]2(C)[C@@H]4CC[C@H]3[C@@H]1C` (stereo not given in full), the fold change (FC) was determined as 0.7 in assay [1], 1 in assay [2] and 0.6 in assay [3].
For the molecule `C=C(C(=O)[C@H](O)[C@@H](C)[C@H]1[C@@H](OC(C)=O)C[C@@]2(C)[C@@H]3CC[C@H]4[C@H](C)C(=O)C=C[C@@]45C[C@@]35CC[C@]12C)[C@@H](C)COC(=O)N1CCN(C)CC1`, the IC50 in assay [4] and in assay [5] was 12 µM each time.
As to `C=C(C(=O)[C@H](OC(=O)CCC(=O)O)[C@@H](C)[C@H]1[C@@H](OC(C)=O)C[C@@]2(C)[C@@H]3CC[C@H]4[C@H](C)C(=O)C=C[C@@]45C[C@@]35CC[C@]12C)[C@@H](C)COC(=O)CCC(=O)O`, the fold change (FC) in assay [1] stood at 1.1; in assay [2] it was 1.2; in assay [3] it was 1.2.
Regarding `C=C(C(=O)[C@H](OC(C)=O)[C@@H](C)[C@H]1[C@@H](OC(C)=O)C[C@@]2(C)[C@@H]3CC[C@H]4[C@H](C)C(=O)C=C[C@@]45C[C@@]35CC[C@]12C)[C@@H](C)COC(=O)CN`, the fold change (FC) turned out to be 76 in assay [1], 1.4 in assay [2] and 56 in assay [3].
As to `C=C(C(=O)[C@H](OC(C)=O)[C@@H](C)[C@H]1[C@@H](OC(C)=O)C[C@@]2(C)[C@@H]3CC[C@H]4[C@H](C)C(=O)C=C[C@@]45C[C@@]35CC[C@]12C)[C@@H](C)COS(=O)(=O)O`, the fold change (FC) was found to be 1.4 in assay [1], 1.4 in assay [2] and 1.6 in assay [3].
For `C=C(C(=O)[C@H](OC(C)=O)[C@@H](C)[C@H]1[C@@H](OC(C)=O)C[C@@]2(C)[C@@H]3CC[C@H]4[C@H](C)C(=O)C[C@H](O)[C@@]45C[C@@]35CC[C@]12C)[C@@H](C)CO`, the values for the fold change (FC) in assay [1], in assay [2] and in assay [3] were 11, 1.6 and 74, respectively.
The corresponding values for `C=C(C(=O)[C@H](OC(C)=O)[C@@H](C)[C@H]1[C@@H](OC(C)=O)C[C@@]2(C)[C@@H]3CC[C@H]4[C@H](C)C(=O)C(O)C(O)[C@@]45C[C@@]35CC[C@]12C)[C@@H](C)COCC(O)CO` (stereo not given in full) are 32, 1.1 and 48.
As for `C=C(C(=O)[C@H](OC(C)=O)[C@@H](C)[C@H]1[C@@H](OC(C)=O)C[C@@]2(C)[C@@H]3CC[C@H]4[C@H](C)C(=O)C=C[C@@]45C[C@@]35CC[C@]12CO)[C@@H](C)CO`, the fold change (FC) is 12 in assay [1], 1.2 in assay [2] and 1.1 in assay [3].
The corresponding values for `C=C(C(=O)[C@H](OC(C)=O)[C@@H](C)[C@H]1[C@@H](OC(C)=O)C[C@@]2(C)[C@@H]3CC[C@H]4[C@H](C)C(=O)C=C[C@@]45C[C@@]35CC[C@]12C)[C@@H](C)C=O` are 70, 1 and 31.
With `C=C(C(=O)[C@H](O)[C@@H](C)[C@H]1[C@@H](OC(C)=O)C[C@@]2(C)[C@@H]3C[C@@H](O)[C@H]4[C@H](C)C(=O)C=C[C@@]45C[C@@]35CC[C@]12C)[C@@H](C)CO`, the half-maximal inhibitory concentration (IC50) in assay [4] and in assay [5] was greater than 1000 µM throughout. For the same molecule, the fold change (FC) was 35 in assay [1] and 1.1 in assay [2].
Turning to `C=C(C(=O)[C@H](OC(C)=O)[C@@H](C)[C@H]1[C@@H](OC(C)=O)C[C@@]2(C)[C@@H]3CC[C@H]4[C@H](C)C(=O)C=C[C@@]45C[C@@]35CC[C@]12C)[C@@H](C)COC(=O)CNCCCNCCCCNCCCN`, the fold change (FC) in assay [1] worked out at 1.4; in assay [2] it was 1.1; in assay [3], 11.
With `C=C(C(=O)[C@H](O)[C@@H](C)[C@H]1[C@@H](OC(C)=O)C[C@@]2(C)[C@@H]3CC[C@H]4[C@H](C)C(=O)C=C[C@@]45C[C@@]35CC[C@]12C)[C@@H](C)COC(=O)CN(C)C` [listing 2 of 2 here], the IC50 in assay [4] is 17 µM; in assay [5], 22 µM.
